Hits are enriched below; roughly 2.1% of the tested compounds scored in any of these assays.
IEC-6 cytotox: kills IEC-6 intestinal cells in KLF5 counter-screen; IEC-6 cytotoxicity, luminescence viability; AID 1825; 290,000 tested, 0.78% active; inhibition, % at 5 µM; in the data active means inhibition above about 22%
KLF5 inh: kruppel-like factor 5 inhibition | DLD-1 KLF5 promoter-luciferase reporter, luminescence | inhibition, % at 5 µM | 290,000 tested, 0.23% active;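 active means inhibition above a per-plate limit of that plate's mean compound inhibition plus 3 SD, cut at about 60% in these data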;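 further: higher means less KLF5 promoter-driven luciferase light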
MT stabilizer: microtubule stabilizers in HeLa cells | HeLa tubulin immunostaining HCS, 24 h; share of cells brighter than vehicle mean+2SD | % tubulin-high responders, % at 10 µM | 200,000 tested, 0.83% active;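 active means plate Z-score above 3 for both tubulin-high and condensed-nucleus cell shares, with cell loss under 80%, at 10 µM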;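 further: anti alpha tubulin signal scored within the nucleus-defined area of each cell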
b-catenin transl: modulators of beta-catenin nuclear translocation; HeLa beta-catenin nuclear translocation, immunofluorescence imaging; nuclear translocation activity, % at 5 µM; 190,000 tested, 0.3% active;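 active means nuclear translocation activity above 50% at 5 µM, with a well cell count of 50 or more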;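 further: per-cell ratio of nuclear to cytoplasmic median beta-catenin stain intensity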
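Test system: human HeLa cell line; Doses: 5 µM primary, 0.02–20 µM confirmation; Incubation: 24 h compound exposure, 37°C; Detection: beta-catenin immunofluorescence imaging with DAPI; Read-out: beta-catenin nuclear/cytoplasmic ratio, % activation.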
Ba/F3 V617F tox: reduce viability of Ba/F3 cells dependent on JAK2V617F | Ba/F3 EpoR-JAK2V617F viability, ATP luminescence | inhibition, % at 5.6 µM | 220,000 tested, 1.1% active;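 active means inhibition above the campaign mean plus 3 SD over all tested compounds, cut at about 24% in these data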;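 further: cytokine-independent growth of Ba/F3 cells driven by EpoR plus mutant JAK2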
BaF3 parental: reduces parental Ba/F3 cell viability, JAK2V617F counter-screen; CellTiter-Glo ATP luminescence; inhibition, % at 5.6 µM; 220,000 tested, 1.1% active; AID 1486;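 active means inhibition above a per-campaign cutoff, the mean inhibition of all tested compounds plus 3 SD, cut at about 27% in these data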
A number is an active result; 0 = inactive; - = no result shown.

SMILES	IEC-6 cytotox	KLF5 inh	MT stabilizer	b-catenin transl	Ba/F3 V617F tox	BaF3 parental
CC(C)c1ccc(NC(=O)CCCC(=O)NCCc2ccccc2)cc1	0	0	-	-	-	-
CC(C)n1c(C(=O)OCC(=O)NCc2ccc3c(c2)OCO3)cc2sccc21	0	0	42	0	0	0
CCCOC(=O)c1cc(=O)[nH]c2ccccc12	0	0	0	0	0	97
COc1ccc(CC(=O)Nc2cccc3c2CCCC3)cc1	0	0	-	-	-	-
CN1/C(=C\C(=S)NC(=O)c2cccc(Br)c2)C(C)(C)c2ccccc21	0	0	0	0	59	64
c1ccc2c(CCNc3ncnc4nc[nH]c34)c[nH]c2c1	0	0	17	0	0	0
CN1/C(=C\C(=O)C[n+]2ccc(C(=O)c3ccccc3)cc2)C(C)(C)c2ccccc21	0	0	0	-	0	0
Cn1cc(C(=O)C(=O)N2CCCc3ccccc32)c2ccccc21	0	0	12	0	0	0
CCOC(=O)c1c(CNc2ccncc2)n(C)c2cc(Br)c(O)cc12	0	0	0	0	38	41
COc1ccccc1NCCC(=O)O	0	0	-	0	0	0
O=[N+]([O-])c1ccc(N2CCN(C(=S)Nc3cccc(F)c3)CC2)cc1	0	0	0	0	27.9	32.4
CCCOc1ccc2nc(NC(=O)OC)[nH]c2c1	81	0	0	-	78	75
CCC(CC)c1nc(C#N)c(NCc2ccccc2)o1	0	0	15.3	0	0	0
CN(Cc1ccc(F)cc1)Cc1nc(-c2cnccn2)no1	0	0	0	0	0	0
Cc1nn(-c2ccccc2)c(N)c1N=Nc1ccccc1	0	0	0	0	0	0
O=C(NCCN1CCOCC1)NC1(C(F)(F)F)Oc2ccc(Cl)cc2O1 (centres undefined)	0	0	0	0	44	29
O=C(Nc1ccc(F)cc1F)Nc1ccc(F)cc1F	0	0	0	0	0	55.7
CCCCOCCCNC(=O)/C=C/c1ccccc1Cl	0	0	0	-	0	0
Cn1c(=O)[nH]c(=O)c2c1nc(Br)n2CCCSc1nc2ccccc2o1	0	0	25	-	0	0
COc1ccc(NS(=O)(=O)c2ccc(N3CCOCC3)c(NC(=O)c3ccco3)c2)cc1	0	0	0	0	35	42
CCOC(=O)Cn1c2c(c(=N)c3ccccc31)CCC2	0	0	0	-	0	0
CCOc1ccc2cc(C#N)c(SCC(=O)NC(C)CC)nc2c1 (centres undefined)	0	0	44	0	0	0
O=S(=O)(Nc1nc(-c2ccccc2)cs1)c1cc(Cl)ccc1Cl	0	0	-	-	-	-
COCCCn1c(C)nnc1SCC(=O)Nc1ccc(C(C)=O)cc1	0	0	-	-	-	-
CCOC(=O)c1c(N)sc(C(=O)OC)c1C	0	0	0	0	0	0
SMILES	IEC-6 cytotox	KLF5 inh	MT stabilizer	b-catenin transl	Ba/F3 V617F tox	BaF3 parental
COCCCNC(=O)c1cc2c(=O)n(C)c3ccccc3c2n1C	0	0	13	-	0	0
C(#Cc1ccccc1)C[N+]1(CC#Cc2ccccc2)CCCCC1	0	0	0	0	87	69
Cc1ccc(NC(=O)Cn2ccc([N+](=O)[O-])n2)cc1Cl	0	0	0	0	0	0
Cc1c(C(=O)C(=O)N2c3ccccc3CC2C)c2ccccc2n1C (centres undefined)	0	0	16.8	0	0	0
COc1cccc(-c2nnc3n2N=C(C(C)(C)C)CS3)c1	0	0	0	0	0	0
O=C(NNc1nc(=O)c2cccnc2s1)c1ccccc1O	0	0	0	0	0	0
c1ccc(-c2noc(-c3cccnc3)n2)nc1	0	0	0	-	0	0
CN(C)c1cccc(C(=O)NNC(=O)CSc2ccccc2)c1	0	0	-	-	-	-

Compound activity (PubChem)
